≈ marks a conversion by molar mass, not a printed value.
How the values were obtained:
Assay type in all cases: functional, cell-based; call rule not given here
[1] = Cytotoxicity against rat HSC-T6 cells after 44 hrs by MTT assay
How it was run: (§1)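 Exponential-phase cells seeded at 5 × 10⁴ per well and preincubated 24 h at 37 °C, 5% CO₂. Test agent added in triplicate at final 10, 50 and 100 μg/mL, incubated 44 h at 37 °C. MTT then added for 4 h at 37 °C, absorbance read at 490 nm. IC50 derived from percentage inhibition by linear regression.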

B16 = assay: Cytotoxicity against mouse B16 cells after 44 hrs by MTT assay; how it was run: as §1
HeLa = assay: Cytotoxicity against human HeLa cells after 44 hrs by MTT assay; how it was run: as §1
[2] = Rattus norvegicus, HSC-T6, 44 h, read-out: IC50
[3] = Mus musculus, B16, 44 h, read-out: IC50
[4] = Homo sapiens, HeLa, 44 h, read-out: IC50

| SMILES | IC50 [1, 2] | IC50 (B16; [3]) | IC50 (HeLa; [4]) | IC50 ([1]; hsc-t6) | IC50 (B16; b16) | IC50 (HeLa; hela) |
| --- | --- | --- | --- | --- | --- | --- |
| CC(=O)OC[C@@]1(C(=O)O)CCC[C@@]2(C)[C@@H]3CC[C@H]4C[C@@]3(CC[C@H]12)C[C@H]4COC(=O)C(C)C | 24.6 µg/mL (≈ 54.8 µM) | 22.8 µg/mL (≈ 50.8 µM) | 24.6 µg/mL (≈ 54.8 µM) | – | – | – |
| CC1(C)OC[C@@H]([C@]2(C)C=C3CC[C@@H]4C(C)(C)[C@H](O)CC[C@@]4(C)C3CC2)O1 (stereo partly drawn) | 12.6 µg/mL (≈ 34.8 µM) | 7.8 µg/mL (≈ 21.5 µM) | 11.7 µg/mL (≈ 32.3 µM) | – | – | – |
| C[C@@]12CCC[C@@](C)(C(=O)O)[C@H]1CC[C@@]13C[C@H](CC[C@H]12)[C@@](O)(CO)C3 | > 100 µg/mL | > 100 µg/mL | > 100 µg/mL | – | – | – |
| CC1(C)[C@H](O)CC[C@@]2(C)[C@@H]3CC[C@](C)([C@@H](O)CO)C=C3CC[C@H]12 [DARUTIGENOL] | – | – | > 100 µg/mL | Not Active | Not Active | – |
| C[C@@]1(CO)C[C@@H](O)C[C@@]2(C)[C@@H]3CC[C@](C)([C@@H](O)CO)C=C3CC[C@H]12 [KIRENOL] | > 100 µg/mL | > 100 µg/mL | – | – | – | Not Active |
| CC(=O)O[C@H]1C(=O)[C@@]2(C)[C@H]([C@H](OC(=O)c3ccccc3)[C@]3(O)C[C@H](OC(=O)[C@H](O)[C@@H](NC(=O)c4ccccc4)c4ccccc4)C(C)=C1C3(C)C)[C@]1(OC(C)=O)CO[C@@H]1C[C@@H]2O [PACLITAXEL] | 0.75 µg/mL (≈ 0.878 µM) | 0.63 µg/mL (≈ 0.738 µM) | 0.61 µg/mL (≈ 0.714 µM) | – | – | – |
